Data reported in ChEMBL document CHEMBL1944562, “Design, synthesis of some new (2-aminothiazol-4-yl)methylester derivatives as possible antimicrobial and antitubercular agents” (2012).
In brackets after ≈: the same amount, converted by molar mass.

Assays:
Type in all cases: functional
[1] = system: Pseudomonas aeruginosa; test: Antibacterial activity against Pseudomonas aeruginosa ATCC 27853 after 16 to 18 hrs by […]
[2] = system: Aspergillus fumigatus; test: Antifungal activity against Aspergillus fumigatus NCIM N0.902 after 3 to 4 days by serial plate dilution method
[3] = system: Mycolicibacterium smegmatis; test: Antitubercular activity against Mycobacterium smegmatis ATCC 19420 after 7 days by resazurin assay; conditions: ATCC 19420, 168 h
Summary of the method: (§1)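 Middlebrook 7H9 broth with 10% OADC, culture adjusted to McFarland 2. 50 µL culture added to 150 µL fresh medium. Stocks at 2 mg/mL in DMF, tested first at 1, 10 and 100 µg/mL, then at 0.3125-5 µg/mL. DMF controls. After 7 days at 37 °C, 0.01% resazurin added. Blue-to-pink change read for MIC.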

[4] = system: Trichophyton mentagrophytes; test: Antifungal activity against Trichophyton mentagrophytes after 3 to 4 days by serial plate dilution method
[5] = system: Aspergillus flavus; test: Antifungal activity against Aspergillus flavus NCIM N0.524 at MIC after 3 to 4 days
Summary of the method: (§2)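 Fungal suspension made by transferring a loopful of culture to 3 mL saline and seeding agar plates, 20 mL agar per dish, dried 1 h at 37 °C. Punched wells loaded with test compound in DMSO at its MIC. DMSO-only control. Triplicate plates held 3-4 days at 37 °C. Inhibition zone diameter measured.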

[6] = system: Candida albicans; test: Antifungal activity against Candida albicans after 3 to 4 days by serial plate dilution method
[7] = system: Escherichia coli; test: Antibacterial activity against Escherichia coli ATCC 25922 after 16 to 18 hrs by […]
[8] = system: Pseudomonas aeruginosa; test: Antibacterial activity against Pseudomonas aeruginosa ATCC 27853 at MIC after 3 to 4 days
Summary of the method: (§3)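 Agar well diffusion on seeded agar plates, 20 mL agar per dish, dried 1 h at 37 °C. Wells punched and loaded with test compound in DMSO at its MIC. DMSO-only control. Plates run in triplicate and kept 3-4 days at 37 °C. Inhibition zone diameter measured.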

[9] = system: Aspergillus flavus; test: Antifungal activity against Aspergillus flavus NCIM N0.524 after 3 to 4 days by serial plate dilution method
[10] = system: Talaromyces marneffei; test: Antifungal activity against Penicillium marneffei at MIC after 3 to 4 days; summary of the method: as §2
[11] = system: Aspergillus fumigatus; test: Antifungal activity against Aspergillus fumigatus NCIM N0.902 at MIC after 3 to 4 days; summary of the method: as §2
[12] = system: Staphylococcus aureus; test: Antibacterial activity against Staphylococcus aureus ATCC 25923 at […] after 3 to 4 days; summary of the method: as §3
[13] = system: Staphylococcus aureus; test: Antibacterial activity against Staphylococcus aureus ATCC 25923 after 16 to 18 hrs by serial plate dilution method
[14] = system: Talaromyces marneffei; test: Antifungal activity against Penicillium marneffei after 3 to 4 days by serial plate dilution method
[15] = system: Mycobacterium tuberculosis; test: Antitubercular activity against Mycobacterium tuberculosis H37Rv assessed as growth inhibition after 7 days by resazurin assay
Summary of the method: (§4)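 M. tuberculosis H37Rv ATCC 27294 grown in Middlebrook 7H9 broth with 10% OADC and adjusted to McFarland 2. Culture was diluted 1:4 into fresh medium. Compounds came from 2 mg/mL DMF stocks, screened first at 1, 10 and 100, then at 0.3125–5. DMF-only controls were included. After 7 days at 37 °C, 0.01% resazurin was added; a blue-to-pink change marked growth, and the MIC was read.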

[16] = system: Trichophyton mentagrophytes; test: Antifungal activity against Trichophyton mentagrophytes at MIC after 3 to 4 days; summary of the method: as §2
[17] = system: Klebsiella pneumoniae; test: Antibacterial activity against Klebsiella pneumoniae at MIC after 3 to 4 days; summary of the method: as §3
[18] = system: Escherichia coli; test: Antibacterial activity against Escherichia coli ATCC 25922 at MIC after 3 to 4 days; summary of the method: as §3
[19] = system: Mycolicibacterium fortuitum; test: Antitubercular activity against Mycobacterium fortuitum ATCC 19542 after 7 days by resazurin assay; conditions: ATCC 19542, 168 h; summary of the method: as §1
[20] = system: Klebsiella pneumoniae; test: Antibacterial activity against Klebsiella pneumoniae after 16 to 18 hrs by […]
[21] = system: Candida albicans; test: Antifungal activity against Candida albicans at MIC after 3 to 4 days; summary of the method: as §2
[22] = system: Bacillus subtilis; test: Antibacterial activity against Bacillus subtilis at MIC after 3 to 4 days; summary of the method: as §3
[23] = system: Mycobacterium tuberculosis; test: Antitubercular activity against Mycobacterium tuberculosis H37Rv after 7 days by resazurin assay; conditions: 168 h; summary of the method: as §4
[24] = system: Bacillus subtilis; test: Antibacterial activity against Bacillus subtilis after 16 to 18 hrs by […]

| Structure (SMILES) | MIC [1] [µg/mL] | MIC [2] [µg/mL] | MIC [3] [µg/mL] | MIC [4] [µg/mL] | diameter of the inhibition zone (DIZ) [5] [mm] | MIC [6] [µg/mL] | MIC [7] [µg/mL] | diameter of the inhibition zone (DIZ) [8] [mm] | MIC [9] [µg/mL] | diameter of the inhibition zone (DIZ) [10] [mm] | diameter of the inhibition zone (DIZ) [11] [mm] | diameter of the inhibition zone (DIZ) [12] [mm] | MIC [13] [µg/mL] | MIC [14] [µg/mL] | growth inhibition (GI) [15] [%] | diameter of the inhibition zone (DIZ) [16] [mm] | diameter of the inhibition zone (DIZ) [17] [mm] | diameter of the inhibition zone (DIZ) [18] [mm] | MIC [19] [µg/mL] | MIC [20] [µg/mL] | other results |
| --- | --- | --- | --- | --- | --- | --- | --- | --- | --- | --- | --- | --- | --- | --- | --- | --- | --- | --- | --- | --- | --- |
| Nc1nc(COC(=O)c2cccs2)cs1 | 6.25 (≈ 26 µM) | 6.25 (≈ 26 µM) | 10 (≈ 41.6 µM) | 6.25 (≈ 26 µM) | <10 | 12.5 (≈ 52 µM) | 6.25 (≈ 26 µM) | 16 | 25 (≈ 104 µM) | <10 | 16 | 11 | 12.5 (≈ 52 µM) | 25 (≈ 104 µM) | <90 | 16 | <10 | 16 | 10 (≈ 41.6 µM) | 25 (≈ 104 µM) | diameter of the inhibition zone (DIZ) [21]: 11 mm; diameter of the inhibition zone (DIZ) [22]: <10 mm; MIC [23]: 10 µg/mL (≈ 41.6 µM); MIC [24]: 25 µg/mL (≈ 104 µM) |
| Nc1nc(COC(=O)c2ccc3ccccc3c2)cs1 | 6.25 (≈ 22 µM) | 12.5 (≈ 44 µM) | 10 (≈ 35.2 µM) | 12.5 (≈ 44 µM) | 11 | 6.25 (≈ 22 µM) | 6.25 (≈ 22 µM) | 16 | 12.5 (≈ 44 µM) | 11 | 11 | 16 | 6.25 (≈ 22 µM) | 12.5 (≈ 44 µM) | <90 | 11 | 16 | 16 | 10 (≈ 35.2 µM) | 6.25 (≈ 22 µM) | diameter of the inhibition zone (DIZ) [21]: 16 mm; diameter of the inhibition zone (DIZ) [22]: 16 mm; MIC [23]: 2.5 µg/mL (≈ 8.79 µM); MIC [24]: 6.25 µg/mL (≈ 22 µM) |
| Nc1nc(COC(=O)c2ccc(Br)cc2)cs1 | 25 (≈ 79.8 µM) | 25 (≈ 79.8 µM) | 2.5 (≈ 7.98 µM) | 12.5 (≈ 39.9 µM) | <10 | 6.25 (≈ 20 µM) | 25 (≈ 79.8 µM) | <10 | 25 (≈ 79.8 µM) | <10 | <10 | <10 | 25 (≈ 79.8 µM) | 25 (≈ 79.8 µM) | <90 | 11 | 16 | <10 | > 100 | 6.25 (≈ 20 µM) | diameter of the inhibition zone (DIZ) [21]: 16 mm; diameter of the inhibition zone (DIZ) [22]: <10 mm; MIC [23]: 2.5 µg/mL (≈ 7.98 µM); MIC [24]: 25 µg/mL (≈ 79.8 µM) |
| Nc1nc(COC(=O)c2ccco2)cs1 | 6.25 (≈ 27.9 µM) | 25 (≈ 111 µM) | > 100 | 25 (≈ 111 µM) | 16 | 6.25 (≈ 27.9 µM) | 6.25 (≈ 27.9 µM) | 16 | 6.25 (≈ 27.9 µM) | 16 | <10 | 16 | 6.25 (≈ 27.9 µM) | 6.25 (≈ 27.9 µM) | 0 | <10 | 16 | 16 | > 100 | 6.25 (≈ 27.9 µM) | diameter of the inhibition zone (DIZ) [21]: 16 mm; diameter of the inhibition zone (DIZ) [22]: 16 mm; MIC [23]: > 100 µg/mL; MIC [24]: 6.25 µg/mL (≈ 27.9 µM) |
